Screening data: PubChem BioAssay, several laboratories
Scp1 inh: Scp-1 (human) phosphatase inhibition. inhibition, % at 20 µM. Recombinant Scp1, phosphopeptide, malachite green phosphate absorbance. 0.88% of 340,000 active. Q9GZU7;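 active means inhibition above about 50% at 20 µM, limit read from the data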
Target sequence (Q9GZU7 76-261 limits assumed): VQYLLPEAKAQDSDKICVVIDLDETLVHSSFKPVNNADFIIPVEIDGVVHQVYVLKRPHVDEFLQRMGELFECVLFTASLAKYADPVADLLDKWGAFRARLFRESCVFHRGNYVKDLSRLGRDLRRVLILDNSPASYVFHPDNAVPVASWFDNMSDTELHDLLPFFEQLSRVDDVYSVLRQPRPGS
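Test system: SCP-1 phosphatase catalytic domain, residues 76-261 | Compound dosing: One concentration, 20 µM, with 1.0% DMSO | Schedule: 45 min room-temperature reaction, 5 min colour, 30 min stabiliser | Detection: Absorbance at 630 nm | Read-out basis: % inhibition of SCP-1 phosphate liberation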
SUMO1-SIM PPI: SUMO1-SIM interaction modulation; P63165; SUMO1 binding to a labelled peptide, TR-FRET, 1 h; inhibition, % at 20 µM; 0.33% of 360,000 active; in the data active means inhibition above about 37%
Target sequence (P63165 whole entry, looked up): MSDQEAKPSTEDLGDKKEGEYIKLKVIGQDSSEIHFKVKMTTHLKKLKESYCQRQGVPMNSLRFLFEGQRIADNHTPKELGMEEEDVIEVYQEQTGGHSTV
DNMT1 inh: inhibitors of human DNMT1; DNMT1 molecular beacon, Hinp1I cleavage, fluorescence; AID 588458; 0.83% of 360,000 active; P26358; inhibition (reported as % activation of signal), % at 10 µM; in the data active means inhibition above about 50%
STEP block: inhibitors of human striatal-enriched phosphatase STEP; P54829; 0.25% of 360,000 active; inhibition, % at 20 µM; recombinant STEP, OMFP fluorogenic substrate, fluorescence;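 active means inhibition at 20 µM, scaled per plate between control wells, above about 37%, limit read from the data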
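System: STEP phosphatase, cell-free reaction; Buffer or medium: Bis-Tris pH 6.0 buffer with DTT, detergent; Incubation: 20 min at room temperature, dark; Measured by: fluorescence, 480/540 nm.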
GRK2 aptamer HTS: human GRK2 inhibition via aptamer displacement | 0.59% of 330,000 active | P25098 | bead flow cytometry, FAM-aptamer displacement from GRK2 | inhibition of aptamer binding, % at 10 µM;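 active means inhibition of aptamer binding above 40%, roughly 3 SD of noise, on plates passing a quality check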;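 further: median bead fluorescence of bound FAM aptamer so fluorescent compounds give negative values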
LMPTP inh: LMPTP (human) inhibition | inhibition, % at 20 µM | 0.22% of 360,000 active | recombinant LMPTP-A, OMFP fluorogenic substrate, fluorescence intensity | P24666;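 active means compounds that cut the enzyme signal by at least half of the control window in the single-dose screen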
Target sequence (P24666 whole entry, looked up): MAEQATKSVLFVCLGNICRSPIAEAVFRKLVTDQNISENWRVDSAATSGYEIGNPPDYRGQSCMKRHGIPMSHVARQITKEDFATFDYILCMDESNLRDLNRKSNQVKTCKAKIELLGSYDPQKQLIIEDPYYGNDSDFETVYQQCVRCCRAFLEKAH
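Test system: LMPTP-A phosphatase enzyme; input: 0.625 nM LMPTP-A final; reagent: OMFP substrate, 400 µM final; compound dosing: 20 µM single dose, 3% DMSO; incubation: 50 min dark incubation at room temperature; measured by: endpoint fluorescence intensity from OMFP dephosphorylation; measure: % inhibition relative to no-enzyme and uninhibited control wells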
Beacon interf DR: shows spectral interference in the DNMT1 beacon assay. shares compounds with DNMT1 inh. molecular beacon fluorescence, spectral interference counter-screen. IC50, µM. 200 tested, under 10 active; call rule not given here
DNMT1 inh conf: DNMT1 inhibition confirmation, single concentration | shares compounds with DNMT1 inh | DNMT1 molecular beacon HinP1I cleavage, fluorescence | AID 602385 | inhibition, % at 10 µM | 8% of 2,300 active;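 active means average inhibition of at least 30% in the single-concentration confirmation test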
DNMT1 interf: beacon fluorescence artifact counter-screen | 1% of 2,300 active | activation (fluorescence interference), % at 10 µM | AID 602387 | DNMT1 molecular beacon spectral interference counterscreen, fluorescence 485/520 | shares compounds with DNMT1 inh;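 active means activation of at least 30% at 10 µM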;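 further: DNMT1 catalytic domain with a HinP1I cleavage step and a FAM/dabcyl DNA beacon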
Of the large screens only hits and unclear results are named; the others gave an inactive call (follow-up assays come after a bar, where shown). Most compounds without a hit are left out; they make up all but 2.1% or so of the library.

CN(C(=O)COC(=O)c1ccccc1Cc1ccccc1)c1c(N)n(Cc2ccccc2)c(=O)[nH]c1=O	DNMT1 inh 88.7 | DNMT1 inh conf inactive | DNMT1 interf inactive
O=C1C2CC=C(Cl)CC2C(=O)N1CCCCCCN1C(=O)C2CC=C(Cl)CC2C1=O (stereo not drawn)	Scp1 inh 71, DNMT1 inh 61 | DNMT1 inh conf inactive | DNMT1 interf inactive
COc1ccc(S(=O)(=O)NCc2ccc3c(c2)OCO3)cc1OC	none
Nc1cc(S(=O)(=O)Nc2ccc(Cl)cc2)ccc1N1CCOCC1	DNMT1 inh 169 | DNMT1 inh conf inactive | DNMT1 interf inactive
NC(=O)c1ccc(N=Nc2c(O)c3ccccc3[nH]c2=O)cc1	none (no result: Scp1 inh, SUMO1-SIM PPI, DNMT1 inh, STEP block, LMPTP inh)
COc1ccccc1NC(=O)c1ccccc1NC(=O)c1ccccc1C(=O)O	none
Cc1ccc([N+](=O)[O-])cc1-c1ccc(/C=C(\C#N)c2[nH]nc(N)c2C#N)o1	SUMO1-SIM PPI 58.4, DNMT1 inh 83.9, LMPTP inh 71.4 | DNMT1 inh conf inactive | DNMT1 interf inactive
COC(=O)C[C@H]1CC[C@H](NS(=O)(=O)c2cn(C)cn2)[C@@H](CO)O1	none (no result: Scp1 inh, DNMT1 inh, STEP block, GRK2 aptamer HTS)
COc1ccc(C2=NN(c3nc(-c4ccccc4)c(CC(=O)O)s3)C(c3ccco3)C2)cc1 (stereo not drawn)	DNMT1 inh 56 | DNMT1 inh conf inactive | DNMT1 interf inactive
CCCCNc1ccc(C(CC(N)=O)NC(=O)Cc2cccc3ccccc23)cc1[N+](=O)[O-] (stereo not drawn)	DNMT1 inh 51 | DNMT1 inh conf inactive | DNMT1 interf inactive
COc1ccccc1-c1oc2ccccc2c1C#CC1(N)CCCCC1	none
O=C(Nc1nnc(-c2ccc(Br)cc2)o1)c1cccc(N2C(=O)CCC2=O)c1	none
C[C@H](CO)N1C[C@H](C)[C@@H](CN(C)C(=O)Nc2ccccc2)Oc2c(NS(=O)(=O)c3cn(C)cn3)cccc2C1=O	none
COc1ccc(C(=O)Nc2ccc(NC(=O)c3cccs3)cc2)cc1[N+](=O)[O-]	none | DNMT1 inh conf inactive | DNMT1 interf inactive
O=c1oc(/C=C/c2ccco2)nc2sc3c(c12)CCC3	DNMT1 inh 108 | DNMT1 inh conf inactive | DNMT1 interf inactive
O=C(N/N=C\c1ccc(Br)o1)C1COc2ccccc2O1 (stereo not drawn)	DNMT1 inh 51 | DNMT1 inh conf inactive | DNMT1 interf inactive
O=C(O)c1ccc2c(=O)n3c(nc2c1)/C(=C/c1cccc(O)c1)CC3	none
Cc1ccc(NC(=O)Nc2nnc(-c3ccccc3F)s2)cc1	DNMT1 inh 55.6 | DNMT1 inh conf inactive | DNMT1 interf inactive
CCCCCCCCc1nnc(NC(=O)c2ccco2)s1	DNMT1 inh 113 | Beacon interf DR inactive | DNMT1 inh conf 59 | DNMT1 interf inactive
Cc1ccc([N+](=O)[O-])cc1NC(=O)Cc1ccc(F)cc1	none
Cc1ccccc1OCc1nnc(SCC(=O)NCc2ccco2)n1C	none
NC(=O)c1sc2nc3c(c(-c4ccco4)c2c1N)CCC3	DNMT1 inh 75 | DNMT1 inh conf inactive | DNMT1 interf inactive
Cc1ccc2nsnc2c1S(=O)(=O)Nc1cccc2nsnc12	none
COc1ccc(/C=N/Nc2ccc([N+](=O)[O-])cc2S(=O)(=O)N2CCN(C)CC2)cc1	DNMT1 inh 55.6 | DNMT1 inh conf inactive | DNMT1 interf inactive
COc1ccc(-c2nc(-c3ccc(NC(=O)c4ccc(Br)o4)cc3)no2)cc1OC	none
O=c1c2ccccc2c(=O)n(-c2ccccc2)n1CCCCBr	none
Cc1ccc(Nc2ncc3c(=O)[nH][nH]c(=O)c3n2)cc1	none (no result: GRK2 aptamer HTS)
COc1ccc(Cl)cc1-c1cc(C(=O)NCc2ccc(C(F)(F)F)cc2)[nH]n1	none (no result: Scp1 inh, GRK2 aptamer HTS)
CC(=O)Nc1nnc(CCS(=O)(=O)c2ccc(Cl)cc2)s1	none (no result: GRK2 aptamer HTS)
Cn1cc(CCC(=O)N2CCCC(CCC(=O)NCc3ccccc3F)C2)cn1 (stereo not drawn)	none
COc1ccc(-c2ccc(C#N)c(SCC(=O)Nc3sc4c(c3C#N)CCC4)n2)cc1OC	DNMT1 inh 60.6 | DNMT1 inh conf inactive | DNMT1 interf inactive
O=C(CSc1nc2[nH]ncc2c(=O)[nH]1)Nc1cc(C(F)(F)F)ccc1Cl	none (no result: Scp1 inh, GRK2 aptamer HTS)
CN(C)S(=O)(=O)c1ccc(SCC(=O)N2CC(=O)Nc3ccccc32)nc1	none
CCn1c2ccccc2c2cc(NC(=O)c3coc(=O)c(Br)c3)ccc21	DNMT1 inh 51 (no result: Scp1 inh) | DNMT1 inh conf inactive | DNMT1 interf inactive
Cc1nc2c(=O)[nH]c(=S)[nH]c2[nH]c1=O	Scp1 inh 96, SUMO1-SIM PPI 55, DNMT1 inh 79 (no result: GRK2 aptamer HTS) | DNMT1 inh conf inactive | DNMT1 interf inactive
O=C(Nc1cc(Cl)ccc1N1CCOCC1)c1ccncc1	DNMT1 inh 80 | DNMT1 inh conf inactive | DNMT1 interf inactive
COc1ccc(/C=C2/SC(=S)N(CCC(=O)O)C2=O)cc1	none
O=C(Cc1cccs1)N/N=C/C=C/c1ccco1	DNMT1 inh 66.2 | DNMT1 inh conf inactive | DNMT1 interf inactive
O=C(CCNS(=O)(=O)c1ccccc1C(F)(F)F)N1CCCCCCC1	DNMT1 inh 52.5 | DNMT1 inh conf inactive | DNMT1 interf inactive
Cc1cc(SCC(=O)N2CCCC2=O)nc2c(C)cccc12	DNMT1 inh 80.4 | DNMT1 inh conf inactive | DNMT1 interf inactive
O=c1[nH]ncc2c3ccccc3n(Cc3ccccc3)c12	none
Nc1ccc(S(=O)(=O)Nc2nccs2)cc1N=Nc1ccccc1[N+](=O)[O-]	DNMT1 inh 77.2 (no result: GRK2 aptamer HTS) | Beacon interf DR inactive | DNMT1 inh conf 80.5 | DNMT1 interf inactive
COC(=O)C[C@@H]1CC[C@H](NC(=O)c2ccc3c(c2)OCO3)[C@@H](CO)O1	none (no result: Scp1 inh, DNMT1 inh, STEP block, GRK2 aptamer HTS)
CC(/C=C1\N=C(SCc2ccccc2)SC1=O)=C\c1ccccc1	DNMT1 inh 80 | DNMT1 inh conf inactive | DNMT1 interf inactive
CCc1c(O)cc(=O)n(-c2ccccc2)c1-c1ccccc1	DNMT1 inh 58 | DNMT1 inh conf inactive | DNMT1 interf inactive
